Assay results published in ChEMBL document CHEMBL1926538, “3,5-Disubstituted-thiazolidine-2,4-dione analogs as anticancer agents: design, synthesis and biological characterization” (Eur J Med Chem, 2012).
Active and inactive are the calls of the source. The rule behind the calls is not given here.

What was measured:
[1] = Induction of apoptosis in human M12 cells assessed as viable cells at 20 uM after 24 hrs by annexinV-propidium iodide staining-based flow cytometric analysis (reference value: 80.18%); type: functional; settings: M12, 24 h, read-out: Activity
U-937 [2] = experiment: Induction of apoptosis in human U937 cells assessed as necrotic cells at 10 uM after 18 hrs by annexinV-propidium iodide staining-based flow cytometric analysis (reference value: 0.7%); type: functional
U-937 [3] = experiment: Induction of apoptosis in human U937 cells assessed as late apoptotic cells at 10 uM after 18 hrs by annexinV-propidium iodide staining-based flow cytometric analysis (reference value: 7.8%); type: functional
U-937 [4] = experiment: Induction of apoptosis in human U937 cells assessed as viable cells at 10 uM after 3 hrs by annexinV-propidium iodide staining-based flow cytometric analysis (reference value: 86.3%); type: functional; settings: U-937, 3 h, read-out: Activity
U-937 [5] = experiment: Induction of apoptosis in human U937 cells assessed as necrotic cells at 3 uM after 18 hrs by annexinV-propidium iodide staining-based flow cytometric analysis (reference value: 0.7%); type: functional
U-937 [6] = experiment: Induction of apoptosis in human U937 cells assessed as late apoptotic cells at 3 uM after 18 hrs by annexinV-propidium iodide staining-based flow cytometric analysis (reference value: 7.8%); type: functional
U-937 [7] = experiment: Induction of apoptosis in human U937 cells assessed as viable cells at 3 uM after 18 hrs by annexinV-propidium iodide staining-based flow cytometric analysis (reference value: 87.2%); type: functional; settings: U-937, 18 h, read-out: Activity
U-937 [8] = experiment: Induction of apoptosis in human U937 cells assessed as necrotic cells at 3 uM after 6 hrs by annexinV-propidium iodide staining-based flow cytometric analysis (reference value: 1.2%); type: functional
U-937 [9] = experiment: Induction of apoptosis in human U937 cells assessed as late apoptotic cells at 3 uM after 6 hrs by annexinV-propidium iodide staining-based flow cytometric analysis (reference value: 13.8%); type: functional
U-937 [10] = experiment: Induction of apoptosis in human U937 cells assessed as early apoptotic cells at 3 uM after 3 hrs by annexinV-propidium iodide staining-based flow cytometric analysis (reference value: 2.8%); type: functional
U-937 [11] = experiment: Induction of apoptosis in human U937 cells assessed as viable cells at 3 uM after 3 hrs by annexinV-propidium iodide staining-based flow cytometric analysis (reference value: 86.3%); type: functional; settings: U-937, 3 h, read-out: Activity
U-937 [12] = experiment: Antiproliferative activity in human U937 cells assessed as inhibition of DNA synthesis at 10 to 30 uM after 24 hr by [3H]thymidine incorporation assay; type: functional, cell-based
Outline: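 U937 cells, 2 × 10⁴/well, incubated with compound at various concentrations for 1 h or 24 h in presence of 1 µCi [³H]-thymidine. Cells harvested and counted by liquid scintillation. Incorporation expressed as % inhibition versus control. Significance by one-way ANOVA.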

[13] = target: Proto-oncogene tyrosine-protein kinase Src (Homo sapiens) (UniProt P12931); experiment: Inhibition of SRC at 10 uM
[14] = target: Tyrosine-protein kinase SYK (Homo sapiens) (UniProt P43405); experiment: Inhibition of SYK at 10 uM
[15] = target: MAP kinase-activated protein kinase 5 (Homo sapiens) (UniProt Q8IW41); experiment: Inhibition of PRAK at 10 uM
[16] = target: Serine/threonine-protein kinase D2 (Homo sapiens) (UniProt Q9BZL6); experiment: Inhibition of PKD2 at 10 uM
[17] = Inhibition of PKGa at 10 uM
[18] = target: Serine/threonine-protein kinase PAK 2 (Homo sapiens) (UniProt Q13177); experiment: Inhibition of PAK2 at 10 uM
[19] = target: Serine/threonine-protein kinase MARK1 (Homo sapiens) (UniProt Q9P0L2); experiment: Inhibition of MARK1 at 10 uM
[20] = target: MAP kinase-activated protein kinase 2 (Homo sapiens) (UniProt P49137); experiment: Inhibition of MAPKAPK2 at 10 uM
[21] = target: Tyrosine-protein kinase Lyn (Homo sapiens) (UniProt P07948); experiment: Inhibition of LYN at 10 uM
[22] = target: Glycogen synthase kinase-3 beta (Homo sapiens) (UniProt P49841); experiment: Inhibition of GSK3-beta at 10 uM
[23] = target: Tyrosine-protein kinase Fyn (Homo sapiens) (UniProt P06241); experiment: Inhibition of FYN at 10 uM
[24] = target: Receptor-type tyrosine-protein kinase FLT3 (Homo sapiens) (UniProt P36888); experiment: Inhibition of FLT3 at 10 uM
[25] = target: Fibroblast growth factor receptor 1 (Homo sapiens) (UniProt P11362); experiment: Inhibition of FGFR1 at 10 uM
[26] = target: Mitogen-activated protein kinase 1 (Homo sapiens) (UniProt P28482); experiment: Inhibition of Erk2 at 10 uM
[27] = target: Mitogen-activated protein kinase 3 (Homo sapiens) (UniProt P27361); experiment: Inhibition of Erk1 at 10 uM
[28] = target: Casein kinase I isoform delta (Homo sapiens) (UniProt P48730); experiment: Inhibition of Ckld at 10 uM
[29] = target: RAC-beta serine/threonine-protein kinase (Homo sapiens) (UniProt P31751); experiment: Inhibition of AKT2 at 10 uM
[30] = target: RAF proto-oncogene serine/threonine-protein kinase (Homo sapiens) (UniProt P04049); experiment: Inhibition of […] phosphorylation in human U937 cells 1 to 10 uM after 1 hr by Western blot analysis; type: cell-based; settings: U-937
Outline: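 U937 cells at 5 × 10^5/mL were exposed to compound for 1 h, then sonicated in SDS/DTT sample buffer with protease inhibitors plus 1 mM orthovanadate and pyrophosphate, and boiled 5 min. Blots were blocked in 5% milk, probed with primary antibody overnight at 4 °C and 1:2000 HRP secondary, and read by chemiluminescence. α-Tubulin reprobe served as loading control. Blots shown represent one of three experiments.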

PC-3 = experiment: Growth inhibition of human PC3 cells after 24 hrs by MTS assay; type: functional, cell-based
Outline: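 Cells in RPMI 1640 with 10% heat-inactivated FBS, seeded 2 × 10⁴ cells/well and exposed 24 h. MTS reagent added, then 1 h further incubation at 37 °C, 5% CO₂. Formazan absorbance read at 490 nm. Viability expressed as percentage of untreated controls.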

U-937 [31] = experiment: Cell cycle arrest in human U937 cells assessed as sub-diploid apoptotic fraction at 10 uM after 24 hrs by propidium iodide staining-based flow cytometric analysis; type: functional
Outline: (§1)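 Cells cultured in RPMI 1640 with 10% FBS and treated 24 h at the indicated concentrations. Stained with propidium iodide for 4 h at 4 °C in the dark. Flow cytometry gave the percentage of cells in G₀/G₁, S, G₂/M and sub-G₁ phases.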

U-937 [32] = experiment: Cell cycle arrest in human U937 cells assessed as decrease in G2/M-phase population at 10 uM after 24 hrs by propidium iodide staining-based flow cytometric analysis; type: functional; outline: as §1
[33] = Induction of apoptosis in human M12 cells assessed as necrotic cells at 20 uM after 24 hrs by annexinV-propidium iodide staining-based flow cytometric analysis (reference value: 1.7%); type: functional
[34] = target: 3-phosphoinositide-dependent protein kinase 1 (Homo sapiens) (UniProt O15530); experiment: Inhibition of PDK1 at 10 uM

Sequence of Mitogen-activated protein kinase 1 (Homo sapiens) (P28482 whole entry): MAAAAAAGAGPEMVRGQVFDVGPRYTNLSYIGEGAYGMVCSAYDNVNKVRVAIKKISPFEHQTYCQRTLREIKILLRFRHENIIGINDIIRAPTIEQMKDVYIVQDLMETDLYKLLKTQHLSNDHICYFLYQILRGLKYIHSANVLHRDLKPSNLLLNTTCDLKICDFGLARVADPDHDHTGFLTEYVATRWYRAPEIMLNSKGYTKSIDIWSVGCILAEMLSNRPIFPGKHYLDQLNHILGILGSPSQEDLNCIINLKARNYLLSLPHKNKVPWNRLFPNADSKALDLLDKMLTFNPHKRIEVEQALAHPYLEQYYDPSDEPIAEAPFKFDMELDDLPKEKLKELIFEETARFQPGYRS
Sequence of Serine/threonine-protein kinase D2 (Homo sapiens) (Q9BZL6 whole entry): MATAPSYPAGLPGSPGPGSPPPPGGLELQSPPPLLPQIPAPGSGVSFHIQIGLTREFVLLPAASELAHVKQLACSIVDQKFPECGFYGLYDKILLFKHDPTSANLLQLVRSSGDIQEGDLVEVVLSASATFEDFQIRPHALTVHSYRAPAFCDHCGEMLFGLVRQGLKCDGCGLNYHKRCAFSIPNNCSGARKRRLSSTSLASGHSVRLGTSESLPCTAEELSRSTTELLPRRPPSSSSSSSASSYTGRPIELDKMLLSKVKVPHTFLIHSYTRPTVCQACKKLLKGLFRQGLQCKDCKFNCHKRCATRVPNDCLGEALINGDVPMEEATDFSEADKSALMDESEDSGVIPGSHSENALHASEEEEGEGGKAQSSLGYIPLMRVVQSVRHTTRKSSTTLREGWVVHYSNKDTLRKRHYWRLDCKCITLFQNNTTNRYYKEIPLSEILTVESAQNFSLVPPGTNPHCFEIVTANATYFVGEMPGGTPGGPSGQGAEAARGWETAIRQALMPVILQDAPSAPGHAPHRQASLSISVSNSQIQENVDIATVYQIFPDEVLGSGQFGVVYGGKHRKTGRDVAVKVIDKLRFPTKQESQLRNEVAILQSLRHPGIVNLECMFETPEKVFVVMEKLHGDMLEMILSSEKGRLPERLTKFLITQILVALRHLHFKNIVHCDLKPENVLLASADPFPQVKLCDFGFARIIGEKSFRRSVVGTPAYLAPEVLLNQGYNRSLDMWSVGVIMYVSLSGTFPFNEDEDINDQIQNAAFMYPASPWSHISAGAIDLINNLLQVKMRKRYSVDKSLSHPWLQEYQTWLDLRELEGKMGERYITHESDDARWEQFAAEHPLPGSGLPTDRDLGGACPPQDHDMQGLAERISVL
Sequence of RAC-beta serine/threonine-protein kinase (Homo sapiens) (P31751 whole entry): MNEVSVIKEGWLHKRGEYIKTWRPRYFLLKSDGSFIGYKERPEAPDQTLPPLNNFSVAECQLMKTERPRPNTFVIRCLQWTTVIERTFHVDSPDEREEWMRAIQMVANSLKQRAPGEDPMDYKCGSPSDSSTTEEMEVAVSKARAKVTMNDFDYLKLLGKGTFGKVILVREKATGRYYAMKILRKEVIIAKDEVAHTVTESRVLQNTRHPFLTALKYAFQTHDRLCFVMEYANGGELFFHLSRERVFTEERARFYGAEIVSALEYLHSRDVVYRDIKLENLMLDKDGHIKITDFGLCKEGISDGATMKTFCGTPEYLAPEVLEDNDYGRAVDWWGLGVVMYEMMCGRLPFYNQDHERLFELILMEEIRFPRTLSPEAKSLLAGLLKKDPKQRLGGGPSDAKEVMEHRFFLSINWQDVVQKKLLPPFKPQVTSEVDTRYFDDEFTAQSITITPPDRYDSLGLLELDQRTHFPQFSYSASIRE
Sequence of Receptor-type tyrosine-protein kinase FLT3 (Homo sapiens) (P36888 whole entry): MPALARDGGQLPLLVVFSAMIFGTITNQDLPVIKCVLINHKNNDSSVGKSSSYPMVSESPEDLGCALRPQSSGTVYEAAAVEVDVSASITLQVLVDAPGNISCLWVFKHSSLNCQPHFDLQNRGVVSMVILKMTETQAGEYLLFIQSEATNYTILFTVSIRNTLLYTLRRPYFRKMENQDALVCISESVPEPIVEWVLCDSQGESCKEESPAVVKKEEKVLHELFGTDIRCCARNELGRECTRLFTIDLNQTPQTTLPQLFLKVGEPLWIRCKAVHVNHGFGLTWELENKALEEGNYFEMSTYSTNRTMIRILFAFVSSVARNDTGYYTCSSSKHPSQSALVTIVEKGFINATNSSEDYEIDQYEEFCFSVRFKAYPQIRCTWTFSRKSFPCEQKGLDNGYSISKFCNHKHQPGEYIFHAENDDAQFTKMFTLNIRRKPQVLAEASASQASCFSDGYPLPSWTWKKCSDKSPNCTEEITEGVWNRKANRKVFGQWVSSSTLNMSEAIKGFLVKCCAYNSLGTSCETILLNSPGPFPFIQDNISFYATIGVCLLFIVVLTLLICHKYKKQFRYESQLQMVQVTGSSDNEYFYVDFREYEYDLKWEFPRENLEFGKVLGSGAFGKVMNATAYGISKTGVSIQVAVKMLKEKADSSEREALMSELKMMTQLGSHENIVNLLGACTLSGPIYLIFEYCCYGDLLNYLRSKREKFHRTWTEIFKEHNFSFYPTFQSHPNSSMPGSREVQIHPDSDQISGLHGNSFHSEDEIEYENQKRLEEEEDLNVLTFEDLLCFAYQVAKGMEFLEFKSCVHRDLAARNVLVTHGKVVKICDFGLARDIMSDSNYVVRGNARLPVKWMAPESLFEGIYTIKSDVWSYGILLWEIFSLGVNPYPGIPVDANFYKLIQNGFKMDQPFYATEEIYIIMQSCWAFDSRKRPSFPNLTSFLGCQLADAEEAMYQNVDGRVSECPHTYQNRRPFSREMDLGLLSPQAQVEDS
Sequence of Mitogen-activated protein kinase 3 (Homo sapiens) (P27361 whole entry, canonical isoform): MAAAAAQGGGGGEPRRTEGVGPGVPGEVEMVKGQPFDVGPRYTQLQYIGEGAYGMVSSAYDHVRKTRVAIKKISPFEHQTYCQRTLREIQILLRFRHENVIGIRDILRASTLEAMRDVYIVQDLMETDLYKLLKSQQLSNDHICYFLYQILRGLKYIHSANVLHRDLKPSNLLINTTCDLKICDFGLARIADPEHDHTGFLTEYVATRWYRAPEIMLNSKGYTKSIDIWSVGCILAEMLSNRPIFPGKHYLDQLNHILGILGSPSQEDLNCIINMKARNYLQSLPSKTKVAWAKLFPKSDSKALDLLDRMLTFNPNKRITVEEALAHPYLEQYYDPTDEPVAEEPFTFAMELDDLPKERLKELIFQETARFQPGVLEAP
Sequence of Fibroblast growth factor receptor 1 (Homo sapiens) (P11362 22-822 limits assumed): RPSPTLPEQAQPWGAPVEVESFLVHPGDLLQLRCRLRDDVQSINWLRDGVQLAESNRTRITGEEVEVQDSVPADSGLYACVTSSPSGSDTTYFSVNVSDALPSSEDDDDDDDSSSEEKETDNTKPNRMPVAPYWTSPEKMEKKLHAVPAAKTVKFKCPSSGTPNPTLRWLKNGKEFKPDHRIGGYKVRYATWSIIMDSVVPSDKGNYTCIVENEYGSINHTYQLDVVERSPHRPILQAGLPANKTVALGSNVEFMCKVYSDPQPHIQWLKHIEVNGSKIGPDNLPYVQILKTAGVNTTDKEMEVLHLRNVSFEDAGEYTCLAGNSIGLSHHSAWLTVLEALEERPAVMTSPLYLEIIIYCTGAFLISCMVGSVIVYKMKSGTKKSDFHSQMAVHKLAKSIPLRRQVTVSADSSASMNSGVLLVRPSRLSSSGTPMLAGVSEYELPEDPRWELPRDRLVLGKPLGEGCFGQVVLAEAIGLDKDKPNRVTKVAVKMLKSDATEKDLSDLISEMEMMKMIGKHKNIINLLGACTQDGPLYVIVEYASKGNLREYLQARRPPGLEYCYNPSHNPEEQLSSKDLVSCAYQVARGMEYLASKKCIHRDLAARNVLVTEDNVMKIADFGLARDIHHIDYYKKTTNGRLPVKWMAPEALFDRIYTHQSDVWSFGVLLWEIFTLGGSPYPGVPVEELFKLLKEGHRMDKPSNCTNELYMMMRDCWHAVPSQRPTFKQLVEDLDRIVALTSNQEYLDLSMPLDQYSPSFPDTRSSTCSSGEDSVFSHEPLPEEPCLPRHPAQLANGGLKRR
Sequence of MAP kinase-activated protein kinase 5 (Homo sapiens) (Q8IW41 whole entry): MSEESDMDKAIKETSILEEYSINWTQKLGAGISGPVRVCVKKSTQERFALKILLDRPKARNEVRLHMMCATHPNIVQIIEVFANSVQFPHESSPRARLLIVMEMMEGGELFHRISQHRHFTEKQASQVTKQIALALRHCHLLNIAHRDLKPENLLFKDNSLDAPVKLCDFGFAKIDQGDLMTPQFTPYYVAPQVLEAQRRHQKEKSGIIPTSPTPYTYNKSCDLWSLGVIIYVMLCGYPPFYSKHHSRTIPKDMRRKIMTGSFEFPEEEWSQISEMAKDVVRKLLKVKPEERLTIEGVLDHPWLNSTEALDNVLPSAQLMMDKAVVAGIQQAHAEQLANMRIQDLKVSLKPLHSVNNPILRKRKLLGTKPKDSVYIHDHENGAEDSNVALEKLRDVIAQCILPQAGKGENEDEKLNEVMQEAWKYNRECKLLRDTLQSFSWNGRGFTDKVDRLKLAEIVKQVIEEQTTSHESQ
Sequence of Proto-oncogene tyrosine-protein kinase Src (Homo sapiens) (P12931 2-536 limits assumed): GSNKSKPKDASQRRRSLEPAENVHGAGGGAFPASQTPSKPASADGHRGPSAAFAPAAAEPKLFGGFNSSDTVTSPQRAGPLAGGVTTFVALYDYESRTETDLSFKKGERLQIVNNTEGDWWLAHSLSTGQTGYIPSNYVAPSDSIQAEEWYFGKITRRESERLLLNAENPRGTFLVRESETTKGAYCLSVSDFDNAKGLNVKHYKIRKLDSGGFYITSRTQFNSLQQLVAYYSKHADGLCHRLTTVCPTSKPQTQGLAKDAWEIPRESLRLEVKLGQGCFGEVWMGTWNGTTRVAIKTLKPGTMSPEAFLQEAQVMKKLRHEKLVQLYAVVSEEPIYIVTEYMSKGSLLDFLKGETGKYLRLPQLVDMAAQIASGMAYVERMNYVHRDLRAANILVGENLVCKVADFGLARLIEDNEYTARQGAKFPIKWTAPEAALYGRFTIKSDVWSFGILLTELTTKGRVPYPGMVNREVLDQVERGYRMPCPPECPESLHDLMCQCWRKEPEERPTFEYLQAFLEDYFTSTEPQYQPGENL

inhibition [13]: 2%
inhibition [14]: 9%
inhibition [15]: 4%
inhibition [16]: 0%
inhibition [17]: -2%
inhibition [18]: 10%
inhibition [19]: 0%
inhibition [20]: 3%
inhibition [21]: 0%
inhibition [22]: 0%
inhibition [23]: 0%
inhibition [24]: 38%
inhibition [25]: 3%
inhibition [26]: 11%
inhibition [27]: 21%
inhibition [28]: -5%
inhibition [29]: 8%
inhibition [30]: Active
inhibition [34]: -2%
Structure (SMILES): NCCN1C(=O)S/C(=C\CCC2CCCCC2)C1=O
viability at 20 µM [1]: 5.1%
Activity (U-937 [2]): 2.1%
Activity (U-937 [3]): 40.9%
viability at 10 µM (U-937 [4]): 62.8%
Activity (U-937 [5]): 0.7%
Activity (U-937 [6]): 5.7%
viability at 3 µM (U-937 [7]): 90.1%
Activity (U-937 [8]): 2.1%
Activity (U-937 [9]): 16.5%
Activity (U-937 [10]): 3.5%
viability at 3 µM (U-937 [11]): 86.9%
Activity (U-937 [12]): Active
growth inhibition (GI) (PC-3): Active
Activity (U-937 [31]): 49.9%
Activity (U-937 [32]): Active
Activity [33]: 5.2%
